Laboratory results as given in article PMC3263408 (International Journal of Nanomedicine, 2012).
Values after ≈ are worked out from the molar mass of the structure shown.

Legend:
[1] = Solubility of curcumin in various vehicles; format: physicochemical
Summary of the method: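 Excess test compound was shaken in 1 mL vehicle in a water bath at room temperature for 48 h. It was then centrifuged at 12,000 rpm for 10 min and passed through a 0.45 μm filter, and the supernatant was diluted in methanol. Quantified by HPLC: C18 column (5 μm, 4.6 × 250 mm) at room temperature, methanol:water (3.6% glacial acetic acid) 73:27 v/v, 1.0 mL/min, detection at 428 nm.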

Hela cells = assay: MTT cytotoxicity assay; format: cell-based; settings: Homo sapiens, 24 h, read-out: IC50 (50% cell killing)
Summary of the method: (§1)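 Cells were kept in folate-free RPMI 1640 with 10% FBS at 37°C and 5% CO2, then seeded at 5000/well and left to attach for 24 h. Test compound was given free (DMSO), in SMEDDS or in FSMEDDS, ±1 mM free folate, at 1, 5, 10, 20 and 40 μM for 24 h at 37°C. After three PBS washes, MTT was added for 4 h, formazan dissolved in DMSO, and OD read at 570 nm. Triplicates; IC50 from concentration–viability curves.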

HT-29 cells = assay: MTT cytotoxicity assay; format: cell-based; settings: Homo sapiens, HT-29, 24 h, read-out: IC50 (50% cell killing)
Summary of the method: as §1

[2] = cited from earlier work

solubility at 48 h ([1]; Capryol 90 (oil), oil or lipid, thermodynamic from solid): 9430 ± 800 µg/mL (≈ 25.6 mM)
solubility at 48 h ([1]; Cremophor EL (surfactant), organic solvent or mixture, thermodynamic from solid): 65800 ± 4800 µg/mL (≈ 179 mM)
solubility at 48 h ([1]; Emulsifier OP (surfactant), organic solvent or mixture, thermodynamic from solid): 5160 ± 1030 µg/mL (≈ 14 mM)
solubility at 48 h ([1]; Labrafil M1944CS (oil)): 3170 ± 130 µg/mL (≈ 8.61 mM)
solubility at 48 h ([1]; Labrasol (surfactant), organic solvent or mixture, thermodynamic from solid): 99300 ± 1730 µg/mL (≈ 270 mM)
solubility at 48 h ([1]; PEG 400 (cosurfactant), organic solvent or mixture, thermodynamic from solid): 159800 ± 480 µg/mL (≈ 434 mM)
solubility at 48 h ([1]; Tween 80 (surfactant), organic solvent or mixture, thermodynamic from solid): 4860 ± 1150 µg/mL (≈ 13.2 mM)
solubility at 48 h ([1]; castor oil (oil), oil or lipid, thermodynamic from solid): 1560 ± 470 µg/mL (≈ 4.23 mM)
solubility at 48 h ([1]; ethanol (cosurfactant), organic solvent or mixture, thermodynamic from solid): 5980 ± 630 µg/mL (≈ 16.2 mM)
solubility at 48 h ([1]; ethyl oleate (oil), oil or lipid, thermodynamic from solid): 1040 ± 20 µg/mL (≈ 2.82 mM)
solubility at 48 h ([1]; isopropyl myristate (oil), oil or lipid, thermodynamic from solid): 510 ± 50 µg/mL (≈ 1.38 mM)
SMILES: COc1cc(/C=C/C(=O)CC(=O)/C=C/c2ccc(O)c(OC)c2)ccc1O [curcumin]
IC50 (Hela cells): 30.4 ± 1.71 µM
IC50 (HT-29 cells): 25.6 ± 2.23 µM
Solubility of curcumin in the aqueous medium [2]: about 11 ng/g
